In ChEMBL document CHEMBL5712915, “The Role of the Histone Methyltransferase EZH2 in Liver Inflammation and Fibrosis in STAM NASH Mice” (Biology (Basel), 2020):
Calls of active or inactive are those of the source. No cut-off for these calls is given here.

Key:
Mus musculus [1] = assay: Anti-NASH activity in streptozotocin induced C57BL/6 mouse STAM model assessed as reduction of liver steatosis administered at 10 mg/kg, po daily for 3 weeks by oil red O staining analysis; format: functional, organism-based
How it was run: (§1)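 Male C57BL/6 pups given streptozotocin (200 μg per mouse) at two days old, high-fat diet from four weeks. Dosed orally once daily at 10 mg/kg from six to nine weeks of age. Liver fixed in 10% neutral buffered formalin and paraffin-embedded. 5-μm sections stained with H&E, or with Oil Red O for hepatic lipid.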

Mus musculus [2] = assay: Anti-NASH activity in streptozotocin induced C57BL/6 mouse STAM model administered at 10 mg/kg, po daily for 3 weeks by hematoxylin and eosin staining analysis; format: functional, organism-based; how it was run: as §1
Mus musculus [3] = assay: Antiinflammatory activity in streptozotocin induced C57BL/6 mouse STAM model assessed as reduction of TNF-alpha level administered at 10 mg/kg, po daily for 3 weeks; format: functional, organism-based
How it was run: (§2)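 Streptozotocin (200 μg per mouse) given to two-day-old male C57BL/6 pups, high-fat diet from four weeks. Oral dosing at 10 mg/kg once daily for three weeks, starting at six weeks of age. Under anesthesia 500 μl blood collected and serum separated for TNF-α, ALT and glucose. Means ± SE; one-way ANOVA with Newman–Keuls test.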

[4] = Toxicity in streptozotocin induced C57BL/6 mouse STAM model assessed as change in body weight at 10 mg/kg, po daily for 3 weeks; format: organism-based; settings: in vivo, 504 h
How it was run: (§3)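 In STAM mice (male C57BL/6, streptozotocin 200 μg per mouse at day 2, high-fat diet from week 4), oral dosing at 10 mg/kg once daily from six to nine weeks. Body weight recorded daily between 15:00 and 17:00. Liver, kidney and white adipose tissue weights expressed relative to body weight. Means ± SE; one-way ANOVA with Newman–Keuls test.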

Mus musculus [5] = assay: Antiinflammatory activity in streptozotocin induced C57BL/6 mouse STAM model assessed as reduction of glucose level administered at 10 mg/kg, po daily for 3 weeks; format: functional, organism-based; how it was run: as §2
[6] = Toxicity in streptozotocin induced C57BL/6 mouse STAM model assessed as change in liver weight at 10 mg/kg, po daily for 3 weeks; format: organism-based; settings: in vivo, 504 h; how it was run: as §3
Mus musculus [7] = assay: Antiinflammatory activity against streptozotocin induced C57BL/6 mouse STAM model assessed as reduction of IFN-gamma expression administered at 10 mg/kg, po for 3 weeks; format: functional, organism-based
How it was run: (§4)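 STAM mice: male C57BL/6 pups given streptozotocin (200 μg per mouse) at day 2, high-fat diet from week 4, oral dosing at 10 mg/kg once daily from weeks 6–9. Liver total RNA reverse transcribed. qPCR run for 40 cycles of 95 °C 15 s, 55–60 °C 15 s, 72 °C 30 s. Comparative Ct method, normalized to GAPDH/18S, compared with control group.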

[8] = Toxicity in streptozotocin induced C57BL/6 mouse STAM model assessed as change in kidney weight at 10 mg/kg, po daily for 3 weeks; format: organism-based; settings: in vivo, 504 h; how it was run: as §3
Mus musculus [9] = assay: Antiinflammatory activity in streptozotocin induced C57BL/6 mouse STAM model assessed as reduction of ALT level administered at 10 mg/kg, po daily for 3 weeks; format: functional, organism-based; how it was run: as §2
[10] = Toxicity in streptozotocin induced C57BL/6 mouse STAM model assessed as change in white adipose tissue weight at 10 mg/kg, po daily for 3 weeks; format: organism-based; settings: in vivo, 504 h; how it was run: as §3
Mus musculus [11] = assay: Antiinflammatory activity against streptozotocin induced C57BL/6 mouse STAM model assessed as increase in Runx3 mRNA expression administered at 10 mg/kg, po for 3 weeks; format: functional, organism-based; how it was run: as §4
[12] = target: Histone-lysine N-methyltransferase EZH2 (Mus musculus) (UniProt Q61188); assay: In vivo inhibition of EZH2 in streptozotocin induced C57BL/6 mouse STAM model assessed as reduction mRNA level administered at 10 mg/kg, po for 3 weeks; format: functional, organism-based; how it was run: as §4
Chain of Histone-lysine N-methyltransferase EZH2 (Mus musculus) (Q61188 whole entry): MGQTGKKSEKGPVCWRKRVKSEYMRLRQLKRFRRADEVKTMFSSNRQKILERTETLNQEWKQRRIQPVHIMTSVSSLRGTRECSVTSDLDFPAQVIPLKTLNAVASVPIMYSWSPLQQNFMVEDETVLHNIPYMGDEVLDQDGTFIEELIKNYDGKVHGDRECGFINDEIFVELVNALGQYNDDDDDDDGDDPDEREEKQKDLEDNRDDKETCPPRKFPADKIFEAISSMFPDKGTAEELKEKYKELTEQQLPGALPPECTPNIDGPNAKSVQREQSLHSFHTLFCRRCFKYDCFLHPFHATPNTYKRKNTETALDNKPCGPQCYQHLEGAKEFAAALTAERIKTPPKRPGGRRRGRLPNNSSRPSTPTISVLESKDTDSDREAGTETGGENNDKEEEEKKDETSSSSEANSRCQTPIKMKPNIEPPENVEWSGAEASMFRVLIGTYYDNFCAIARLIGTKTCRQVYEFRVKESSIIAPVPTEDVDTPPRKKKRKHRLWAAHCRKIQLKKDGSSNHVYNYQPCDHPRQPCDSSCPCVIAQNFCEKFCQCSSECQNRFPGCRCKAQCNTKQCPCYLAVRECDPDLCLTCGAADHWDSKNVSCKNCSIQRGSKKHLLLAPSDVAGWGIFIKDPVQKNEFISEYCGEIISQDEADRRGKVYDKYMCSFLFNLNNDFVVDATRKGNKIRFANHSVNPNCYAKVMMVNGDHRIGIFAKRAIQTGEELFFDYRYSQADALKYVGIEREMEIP

CC[C@H]1[C@@H](O)[C@@H]2[C@H](CC[C@]3(C)[C@@H]([C@H](C)CCC(=O)O)CC[C@@H]23)[C@@]2(C)CC[C@@H](O)C[C@@H]12
Activity (Mus musculus [1]): Active | Activity (Mus musculus [2]): Active

CCN(c1cc(-c2ccc(CN3CCOCC3)cc2)cc(C(=O)NCc2c(C)cc(C)[nH]c2=O)c1C)C1CCOCC1 [TAZEMETOSTAT]
Activity (Mus musculus [3]): inactive | Activity (Mus musculus [1]): Active | Activity (Mus musculus [2]): Active | Activity [4]: Non-Toxic | Activity (Mus musculus [5]): inactive | Activity [6]: Non-Toxic | Activity (Mus musculus [7]): Active | Activity [8]: Non-Toxic | Activity (Mus musculus [9]): inactive | Activity [10]: Non-Toxic | Activity (Mus musculus [11]): Active

CCCc1cc(C)[nH]c(=O)c1CNC(=O)c1cc(-c2ccc(N3CCN(C(C)C)CC3)nc2)cc2c1cnn2C(C)C
Activity (Mus musculus [3]): Active | Activity (Mus musculus [1]): Active | inhibition [12]: Active | Activity (Mus musculus [2]): Active | Activity [4]: Non-Toxic | Activity (Mus musculus [5]): inactive | Activity [6]: Non-Toxic | Activity (Mus musculus [7]): Active | Activity [8]: Non-Toxic | Activity (Mus musculus [9]): inactive | Activity [10]: Non-Toxic | Activity (Mus musculus [11]): Active
